The results in this text go back to ChEMBL document CHEMBL1125563, “Selective, centrally acting serotonin 5-HT2 antagonists. 1. 2- and 6-substituted 1-phenyl-3-(4-piperidinyl)-1H-indoles” (J Med Chem, 1992).

The target of assay [1] is T1, Adrenergic receptor alpha-1 (Rattus norvegicus, UniProt P15823+P23944+P43140).
T1 sequence (P15823 whole entry): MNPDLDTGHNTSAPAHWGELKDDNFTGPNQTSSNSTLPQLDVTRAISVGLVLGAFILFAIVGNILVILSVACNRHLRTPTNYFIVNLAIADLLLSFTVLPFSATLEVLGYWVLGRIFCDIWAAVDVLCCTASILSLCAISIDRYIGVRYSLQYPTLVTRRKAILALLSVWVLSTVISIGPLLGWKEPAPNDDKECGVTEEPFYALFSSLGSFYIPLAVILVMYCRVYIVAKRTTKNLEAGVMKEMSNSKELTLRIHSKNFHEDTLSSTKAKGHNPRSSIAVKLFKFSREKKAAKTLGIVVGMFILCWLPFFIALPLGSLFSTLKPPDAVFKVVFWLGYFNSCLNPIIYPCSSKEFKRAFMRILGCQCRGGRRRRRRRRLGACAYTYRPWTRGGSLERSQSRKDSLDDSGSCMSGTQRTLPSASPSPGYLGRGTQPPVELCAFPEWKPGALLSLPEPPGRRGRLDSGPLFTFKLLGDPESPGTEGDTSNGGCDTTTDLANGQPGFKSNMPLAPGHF
T1 sequence (P23944 whole entry): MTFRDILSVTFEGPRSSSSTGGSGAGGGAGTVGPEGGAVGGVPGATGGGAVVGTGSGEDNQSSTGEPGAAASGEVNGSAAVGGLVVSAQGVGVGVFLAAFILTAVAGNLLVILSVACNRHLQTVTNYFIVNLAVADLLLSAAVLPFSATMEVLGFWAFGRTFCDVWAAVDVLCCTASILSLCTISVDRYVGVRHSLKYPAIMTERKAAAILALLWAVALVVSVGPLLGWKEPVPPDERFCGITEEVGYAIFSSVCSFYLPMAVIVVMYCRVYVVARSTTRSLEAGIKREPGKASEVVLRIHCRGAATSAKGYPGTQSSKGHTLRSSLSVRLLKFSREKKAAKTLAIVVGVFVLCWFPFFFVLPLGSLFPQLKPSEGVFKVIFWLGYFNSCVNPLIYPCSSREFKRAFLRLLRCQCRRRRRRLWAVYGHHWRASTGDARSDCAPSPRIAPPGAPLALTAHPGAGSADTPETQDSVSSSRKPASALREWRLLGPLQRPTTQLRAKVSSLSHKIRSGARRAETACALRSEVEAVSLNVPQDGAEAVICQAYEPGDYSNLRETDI
T1 sequence (P43140 whole entry): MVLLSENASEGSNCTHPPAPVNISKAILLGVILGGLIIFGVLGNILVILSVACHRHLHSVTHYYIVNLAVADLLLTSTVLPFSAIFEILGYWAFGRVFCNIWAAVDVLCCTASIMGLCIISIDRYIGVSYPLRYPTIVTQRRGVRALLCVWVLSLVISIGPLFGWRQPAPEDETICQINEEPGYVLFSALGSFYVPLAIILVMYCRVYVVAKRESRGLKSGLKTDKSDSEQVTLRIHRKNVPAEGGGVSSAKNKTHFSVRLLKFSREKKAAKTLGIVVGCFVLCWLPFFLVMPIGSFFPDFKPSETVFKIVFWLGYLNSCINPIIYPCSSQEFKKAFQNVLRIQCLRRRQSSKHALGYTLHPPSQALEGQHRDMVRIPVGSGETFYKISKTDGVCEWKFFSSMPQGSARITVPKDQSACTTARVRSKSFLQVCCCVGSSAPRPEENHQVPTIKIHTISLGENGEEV
Nature of the assay: Displacement of [3H]prazosin from Alpha-1 adrenergic receptor of whole rat brain membranes. The assay is classed as cell membranes, Membrane. The method, boiled down:
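α1 adrenoceptor binding measured as displacement of [3H]prazosin from whole rat brain membranes. Five test-drug concentrations spanning three decades in triplicate, two full curves; IC50 from log concentration-effect curves, logarithmic mean of at least two determinations.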
A general note: In a radioligand displacement assay an active substance lowers the binding of a labelled ligand.

The target in the next assay is D(2) dopamine receptor (Rattus norvegicus, UniProt P61169). Briefly: Displacement of [3H]-spiperone from Dopamine receptor D2 from rat striatal membranes. The assay is classed as cell membranes, Membrane. The method, boiled down:
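[3H]spiperone displacement from rat striatal membranes (D2). Five test-drug concentrations over three decades, in triplicate, two full curves; IC50 from log concentration-effect curves, reported as logarithmic mean of at least two determinations.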

For assay [2], the species on record is Mus musculus. Briefly: Compound was evaluated for the inhibition of isolation-induced aggression at a threshold of 180 seconds. The assay is classed as functional. The method, boiled down:
(§1)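 Isolated male NMRI mice (3 weeks) trained to attack a nonaggressive intruder of the same strain; only mice with attack latency <25 s included. Pretested just before dosing and 2 h after sc test substance; observation maximum 180 s; at least eight mice per dose.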

The species named for assay [3] is Mus musculus. Briefly: Compound was evaluated for the inhibition of isolation-induced aggression at a threshold of, 90 seconds. The assay is classed as functional. The gist of the method: as §1
For assay [4], the system named is Rattus norvegicus. Nature of the assay: Compound was evaluated for the inhibition of quipazine-induced head twitches after 2 h (administered subcutaneously); 0.11-0.29. The class given is functional. Particulars: sc.
Assay [5] has as its system Rattus norvegicus. Briefly: Compound was evaluated for the inhibition of quipazine-induced head twitches after 24 hr (administered perorally); 0.014-0.074. Particulars: po. The class given is functional.
Assay [6] deals with Rattus norvegicus. Briefly: Compound was evaluated for the inhibition of pergolide-induced reactions after 2 hr (administered subcutaneously). The class given is functional. Particulars: sc. The gist of the method:
(§2)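 Male Wistar rats with unilateral 6-OHDA lesions; test drug sc 2 h before pergolide (0.05 µmol/kg sc) to induce contralateral circling. Effect of each dose expressed as percent of mean of control sessions 1 week before and 1 week after, per rat; at least four rats per dose; ED50 by log-probit analysis.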

Assay [7] addresses Serotonin 2 (5-HT2) receptor (Rattus norvegicus, UniProt P30994+P08909+P14842). Nature of the assay: Displacement of [3H]ketanserin from 5-hydroxytryptamine 2 receptor from rat cortical membranes. The class given is cell membranes, Membrane. The method, boiled down: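 [3H]ketanserin displacement from rat cortical membranes (5-HT2). Five concentrations across three decades in triplicate, two full curves; IC50 estimated on a log-concentration scale, given as logarithmic mean of at least two determinations.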

The test system of assay [8] is Rattus norvegicus. Nature of the assay: Compound was evaluated for the inhibition of quipazine-induced head twitches after 24 h (administered subcutaneously); 0.0042-0.061. Particulars: sc.
Assay [9] concerns Rattus norvegicus. Briefly: Compound was evaluated for the inhibition of quipazine-induced head twitches after 2 hr (administered subcutaneously); 0.072-0.45. The class given is functional. Particulars: sc.
Assay [10] deals with Rattus norvegicus. Nature of the assay: Compound was evaluated for the inhibition of quipazine-induced head twitches after 24 h (administered perorally); 0.031-0.20. The class given is functional. Particulars: po.
For assay [11], the system named is Rattus norvegicus. Nature of the assay: Compound was evaluated for the inhibition of pergolide-induced reactions after 2 hr (administered subcutaneously); 9.7-87. Particulars: sc. The class given is functional. The gist of the method:
as §2

Assay [12] concerns Rattus norvegicus. Nature of the assay: Compound was evaluated for the inhibition of pergolide-induced reactions after 2 hr (administered subcutaneously); 9.7-87. Particulars: sc.
Assay [13] is filed under the species Mus musculus. Nature of the assay: Compound was evaluated for the inhibition of isolation-induced aggression at a threshold of 180 seconds; 2.3-12.4. The assay is classed as functional.
The species named for assay [14] is Mus musculus. Briefly: Compound was evaluated for the inhibition of isolation-induced aggression at a threshold of, 90 seconds; 3.5-18.4. The class given is functional.
The subject of assay [15] is Rattus norvegicus. Nature of the assay: Compound was evaluated for the inhibition of quipazine-induced head twitches after 2 hr (administered subcutaneously); 0.010-0.24. The assay is classed as functional. Particulars: sc.
The test system of assay [16] is Rattus norvegicus. Briefly: Compound was evaluated for the inhibition of quipazine-induced head twitches after 24 hr (administered subcutaneously); 0.0027-0.031. The assay is classed as functional. Particulars: sc.
In assay [17] the test system is Rattus norvegicus. Briefly: Compound was evaluated for the inhibition of quipazine-induced head twitches after 24 hr (administered perorally); 0.010-0.048. The assay is classed as functional. Particulars: po.
Assay [18] is filed under the species Mus musculus. Nature of the assay: Compound was evaluated for the inhibition of isolation-induced aggression at a threshold of 180 seconds; 4.4-13. The class given is functional. The gist of the method: as §1
Assay [19] is filed under the species Mus musculus. Briefly: Compound was evaluated for the inhibition of isolation-induced aggression at a threshold of, 90 seconds; 3.7-9.4. The assay is classed as functional. The method, boiled down: as §1
Assay [20] relates to Rattus norvegicus. Nature of the assay: Compound was evaluated for the inhibition of quipazine-induced head twitches after 2 hr (administered subcutaneously); 0.022-0.056. Particulars: sc. The assay is classed as functional.
For assay [21], the system named is Rattus norvegicus. Nature of the assay: Compound was evaluated for the inhibition of quipazine-induced head twitches after 24 hr (administered subcutaneously); 0.014-0.066. The assay is classed as functional. Particulars: sc.
Assay [22] has as its system Rattus norvegicus. Briefly: Compound was evaluated for the inhibition of quipazine-induced head twitches after 24 hr (administered perorally); 0.020-0.078. The assay is classed as functional. Particulars: po.
The test system of assay [23] is Rattus norvegicus. Nature of the assay: Compound was evaluated for the inhibition of pergolide-induced reactions after 2 hr (administered subcutaneously); 1.5-8.9. Particulars: sc. The class given is functional. The method, boiled down: as §2

Sequence of D(2) dopamine receptor (P61169 whole entry): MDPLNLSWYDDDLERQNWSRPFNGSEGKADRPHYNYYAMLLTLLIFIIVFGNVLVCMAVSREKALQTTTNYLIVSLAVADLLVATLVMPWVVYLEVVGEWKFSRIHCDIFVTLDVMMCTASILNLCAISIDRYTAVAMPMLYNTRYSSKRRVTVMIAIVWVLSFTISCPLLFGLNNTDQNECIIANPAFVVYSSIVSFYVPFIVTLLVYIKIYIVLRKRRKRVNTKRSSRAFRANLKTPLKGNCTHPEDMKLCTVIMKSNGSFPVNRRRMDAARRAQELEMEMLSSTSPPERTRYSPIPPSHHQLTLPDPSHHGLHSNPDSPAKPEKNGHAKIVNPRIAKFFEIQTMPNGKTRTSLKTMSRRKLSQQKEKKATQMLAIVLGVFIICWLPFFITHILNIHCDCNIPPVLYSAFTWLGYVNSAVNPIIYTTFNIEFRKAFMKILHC

Broadly, the IC50 is the midpoint of a concentration-inhibition curve. A low value points to greater potency in that assay. For orientation: ED50 means the dose that gives a 50% effect, or the effect in half of the subjects. A low value points to greater potency. On to `CC(C)NC(=O)N(C)CCN1CCC(c2cn(-c3ccc(F)cc3)c3cc(Cl)ccc23)CC1`, for which the IC50 amounted to 26 nM in assay [1], 74 nM on D(2) dopamine receptor and 2.2 nM in [7]. Moreover, the ED50 is over 21 µmol/kg in the assay listed under Mus musculus [2]; over 21 µmol/kg in the assay filed under Mus musculus [3]; 0.18 µmol/kg in the assay on Rattus norvegicus [4]; 0.032 µmol/kg in the assay with Rattus norvegicus [5]; over 21 µmol/kg with Rattus norvegicus [6]; 0.016 µmol/kg in the assay with Rattus norvegicus [8].
With `Cc1c(C2CCN(CCN3CCNC3=O)CC2)c2ccccc2n1-c1ccc(F)cc1`, the figures for the IC50 in [1] and in [7] were 76 nM and 0.59 nM, respectively. Further, the ED50 stood at 0.18 µmol/kg in the assay on Rattus norvegicus [9], 0.078 µmol/kg in the assay with Rattus norvegicus [10], 29 µmol/kg with Rattus norvegicus [11] and 29 µmol/kg in the assay with Rattus norvegicus [12].
On to `c1cc2c(c(N3CCNCC3)c1)OCCO2` [ELTOPRAZINE], for which the ED50 amounted to 5.4 µmol/kg in the assay listed under Mus musculus [13] and 8 µmol/kg in the assay listed under Mus musculus [14].
In the case of `CNC(=O)N(C)CCN1CCC(c2cn(-c3ccc(F)cc3)c3cc(Cl)ccc23)CC1`, the IC50 in assay [1] was 16 nM; at D(2) dopamine receptor it was 82 nM; in [7], 1.6 nM. Besides, the ED50 in the assay listed under Mus musculus [2] was over 23 µmol/kg; in the assay listed under Mus musculus [3], over 23 µmol/kg; in the assay with Rattus norvegicus [15] it was 0.049 µmol/kg; with Rattus norvegicus [16] it was 0.0092 µmol/kg; in the assay on Rattus norvegicus [6], over 23 µmol/kg; in the assay on Rattus norvegicus [17], 0.022 µmol/kg.
`O=C1NCCN1CCN1CCC(c2cn(-c3ccc(F)cc3)c3ccc(Cl)cc23)CC1` [SERTINDOLE] showed an IC50 in [1] of 3.4 nM. Also, the median effective dose (ED50) came out at 7.5 µmol/kg in the assay listed under Mus musculus [18]; 5.9 µmol/kg in the assay filed under Mus musculus [19]; 0.035 µmol/kg with Rattus norvegicus [20]; 0.03 µmol/kg in the assay on Rattus norvegicus [21]; 0.039 µmol/kg in the assay on Rattus norvegicus [22]; 3.7 µmol/kg in the assay on Rattus norvegicus [23].
